Values after ≈ are worked out from the molar mass of the structure shown. Values joined by “and” are separate entries in the source; they are usually repeats but may differ in a detail not shown here. Identical values can stand only once.

Assay [1] has as its target T1, Holo-[acyl-carrier-protein] synthase (Bacillus subtilis (strain 168), UniProt P96618).
T1 sequence (P96618 whole entry): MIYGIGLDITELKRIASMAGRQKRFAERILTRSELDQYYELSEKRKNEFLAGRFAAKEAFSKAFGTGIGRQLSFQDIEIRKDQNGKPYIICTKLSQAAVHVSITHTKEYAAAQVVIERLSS
Kind of assay: Inhibitory activity against Bacillus subtilis AcpS by HTRF assay. On the technique in general: In TR-FRET formats the signal depends on donor and acceptor labels being close together.

In assay [2] the test system is Escherichia coli. Kind of assay: Inhibitory activity against Escherichia coli. The class given is functional. The method in brief:
(§1)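 Broth microdilution per NCCLS in Mueller-Hinton II broth; serial dilutions in microtiter wells, inoculum 10⁵ CFU/mL, 100 μL final. Incubated 18–22 h at 35 °C in ambient air. MIC taken as lowest concentration giving complete visible growth inhibition by unaided eye.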

In assay [3] the test system is Streptococcus pneumoniae. Kind of assay: Inhibitory activity against penicillin-resistant Streptococcus pneumoniae penR. It counts as functional. The method in brief:
(§2)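 Broth microdilution per NCCLS in Mueller-Hinton II broth; serial compound dilutions inoculated to 10⁵ CFU/mL, incubated 18–22 h at 35 °C in ambient air. MIC taken as lowest concentration completely inhibiting visible growth (unaided eye).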

Assay [4] has as its system Enterococcus faecalis. Briefly: Inhibitory activity against vancomycin-resistant Enterococcus faecalis VRE. The class given is functional. In short, it runs like this: as §2
Assay [5] deals with Candida albicans. Briefly: Inhibitory activity against Candida albicans. It counts as functional. In short, it runs like this: as §1
Assay [6] deals with Staphylococcus aureus. Briefly: Inhibitory activity against methicillin-resistant Staphylococcus aureus MRSA. It counts as functional. The method in brief: as §2
The subject of assay [7] is Bacillus subtilis. Kind of assay: Inhibitory activity against Bacillus subtilis 168. It counts as functional. In short, it runs like this: as §1

Turning to `C/C(=C\c1ccc(Cl)cc1)C(=O)Nc1cc(Cl)ccc1C(=O)O`, the midpoint of inhibition in assay [1], the IC50, lay at 32.3 µM. Further, the MIC in assay [2] was above 128 mg/L; in assay [3], 32 mg/L (≈ 91.4 µM); in assay [4], 64 mg/L (≈ 183 µM); in assay [5], above 128 mg/L; in assay [6], 32 mg/L (≈ 91.4 µM); in assay [7], 32 mg/L (≈ 91.4 µM).
`O=C(O)c1cc(Cl)ccc1NC(=O)c1cccc2c1-c1ccccc1C2=O`: in assay [1], the IC50 is 0.821 µM and 0.82 µM.
For the compound `CC(Cc1ccccc1)C(=O)Nc1ccc(Cl)cc1C(=O)O` (configuration not stated), the IC50 in assay [1] was 2.83 µM and 2.8 µM.
Take `CSC(Cc1ccc(Cl)cc1)C(=O)Nc1ccc(Cl)cc1C(=O)O` (configuration not stated): the IC50 in assay [1] was 1.43 µM and 1.4 µM. For the same compound, the MIC in assay [2] was above 128 mg/L; in assay [3], 64 mg/L (≈ 167 µM); in assay [4], 128 mg/L (≈ 333 µM); in assay [5], above 128 mg/L; in assay [6] it was 64 mg/L (≈ 167 µM); in assay [7], 64 mg/L (≈ 167 µM).
Regarding `NS(=O)(=O)c1cc(C(=O)O)c(NCc2ccco2)cc1Cl` [FUROSEMIDE], 12.7 µM corresponded to half-maximal inhibition in assay [1] (IC50).

For orientation: IC50 means the concentration that inhibits the measured activity by half. A low value points to higher potency. The MIC is the lowest concentration that inhibits growth of the organism. A higher MIC goes with a need for much substance.
